This is an account of results in publication PMC10171401 (Nature methods, 2022).

Read-outs that look alike come from different tables or passages of the source.

Experiment [1] concerns cAMP. The format is cell-based, human. The following applies: propranolol 1 μM; HEK cells. Summed up: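 HEK-293 cells were grown in MEM with 10% FBS at 37°C in 5% CO2, plated on poly-D-lysine coverslips and transfected by Lipofectamine-2000 (0.5–3 μg plasmid per dish). Cells were given norepinephrine, then 25 μM forskolin plus 50 μM IBMX. CFP/YFP ratios were computed after per-channel background subtraction and normalized to the forskolin/IBMX response. Concentration-response curves were fitted with the Hill equation.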

Experiment [2] relates to cAMP. In words: 2pFLIM response to norepinephrine in CA1 neurons in cultured hippocampal slices. It counts as cell-based, rat. Summed up:
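Rat hippocampal slices (400 μm, P6–7 pups of both sexes) were cultured at 35°C in 5% CO2 and imaged 2–3 days after transfection in carbogen-gassed aCSF with 4 mM CaCl2 and 4 mM MgCl2. CA1 neurons expressing cAMPFIRE-M received 0.1 μM norepinephrine with or without 1 μM propranolol, followed by wash. cAMPFIRE-L and its R279E mutant received 1 μM norepinephrine. Data are mean ± s.e.m. over cells.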

Experiment [3] relates to cAMP in L23 pyramidal neurons. Kind of experiment: In vivo 2pFLIM of tonic cAMP in L23 pyramidal neurons of awake head-fixed mice. Details: species or system mouse. The note with it: for effect on cAMP in neuronal dendrites / effect on cAMP in neuronal somas: intraperitoneal, yohimbine 5 mg/kg, propranolol 25 mg/kg. The procedure, abridged:
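Awake, head-fixed mice carried cAMPFIRE-L in L2/3 somatosensory neurons, introduced by in utero electroporation at E15.5, and were imaged by 2pFLIM through a cranial window fitted at P30–60. Isoflurane (1.5%) was given by nose cone; other drugs were given i.p., including morphine at 25 mg/kg. Lifetime was taken as mean photon emission time from soma and dendrite ROIs. Data are mean ± s.e.m.; paired two-tailed t-test.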

A further experiment deals with cAMP in L23 neurons. In words: In vivo 2pFLIM of cAMP responses to enforced running in L23 neurons. More on the design: species or system mouse. The following applies: intraperitoneal injection; cAMPFIRE-L. Summed up:
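cAMPFIRE-L was expressed in L2/3 somatosensory pyramidal neurons by in utero electroporation of C57BL/6 embryos at E15.5. Plasmid (~2–3 μg/μL, 1 μL) went into the lateral ventricle, followed by five 100-ms pulses at 35 V, 1 Hz. A cranial window was fitted at P30–60 with two weeks' recovery. Awake head-fixed mice on a treadmill (rotary-encoder velocity) were imaged by 2pFLIM of running-evoked responses before and after i.p. drug.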

Regarding `CC(C)NCC(O)COc1cccc2ccccc12` (stereo not shown) [propranolol], in the experiment on cAMP [1], the “effect on sensor response to norepinephrine” value is reported as “blocked”. For the same compound, in the experiment on cAMP [2], the “effect on sensor response to norepinephrine” value is given as “blocked”. In experiment [3] (cAMPFIRE-L), the “effect on cAMP in neuronal dendrites” value is “decreased” and the “effect on cAMP in neuronal somas” value is on record as “decreased”. Further, in the experiment on cAMP in L23 neurons, the “effect on negative cAMP responses to enforced running” value is “reduced” and the “effect on positive cAMP responses to enforced running” value is listed as “did not affect”.

As for `CN1CC[C@]23c4c5ccc(O)c4O[C@H]2[C@@H](O)C=C[C@H]3[C@H]1C5` [Morphine, morphine], in experiment [3] (morphine 25 mg/kg), the “time to plateau of cAMP decrease post administration” value is listed as ~ 40 minutes. Also, the “effect on cAMP activity in L23 neurons” value in experiment [3] (morphine 25 mg/kg, cAMPFIRE-L) was “decreased”.

For `COC(=O)[C@@H]1[C@H]2C[C@H]3c4[nH]c5ccccc5c4CCN3C[C@@H]2CC[C@@H]1O` [yohimbine], in experiment [3] (cAMPFIRE-L), the “effect on cAMP in neuronal dendrites” value is “increased” and the “effect on cAMP in neuronal somas” value is reported as “little effect”. In addition, in the experiment on cAMP in L23 neurons, the “effect on negative cAMP responses to enforced running” value was “significantly attenuated” and the “effect on positive cAMP responses to enforced running” value is “increased”.

As to `FC(F)OC(Cl)C(F)(F)F` (stereo not shown) [Isoflurane, isoflurane], the “effect on cAMP levels in neuronal somas” value in experiment [3] (1.5% inhaled, measured using cAMPFIRE-L) is recorded as “significantly reduced”.
